Assay results published in BindingDB's records for doi:10.1021/jm950682e (Institute De Recherches Servier, 1996).
Numbered stars: 1 amine (or outer) side, 2 acyl side, 3 side chain; on linkers, the order of the positions; unused ones are H or OH. Square brackets hold non-standard residues; d marks the D form. Peptide text beside a SMILES is read from it. * marks the point of attachment. Pentanoyl(5-guanidino) = NC(N)=NCCCCC(=O)*; NH(CH2)9CO = O=C(CCCCCCCCCN[*:1])[*:2]; Oic = O=C(O)[CH]1C[CH]2CCCC[CH]2N1; Tic = O=C(O)[CH]1Cc2ccccc2CN1; 2Thi = N[CH](Cc1cccs1)C(=O)O; X2 = N=C(N)NCCCCCC(=O)*; GABA = NCCCC(=O)O

Molecular target: T1, B2 bradykinin receptor (Oryctolagus cuniculus, UniProt Q28642)
T1 sequence (Q28642 whole entry): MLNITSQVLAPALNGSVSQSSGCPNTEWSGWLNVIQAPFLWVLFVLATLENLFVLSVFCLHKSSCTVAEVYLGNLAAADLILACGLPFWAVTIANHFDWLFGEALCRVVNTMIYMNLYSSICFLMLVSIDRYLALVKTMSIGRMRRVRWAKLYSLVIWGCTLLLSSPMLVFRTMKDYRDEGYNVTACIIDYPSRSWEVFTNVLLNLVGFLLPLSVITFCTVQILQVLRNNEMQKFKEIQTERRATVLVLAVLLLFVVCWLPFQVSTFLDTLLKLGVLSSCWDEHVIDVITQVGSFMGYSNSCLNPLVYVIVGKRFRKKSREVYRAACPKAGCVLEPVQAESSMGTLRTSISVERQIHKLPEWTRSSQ
Experiment: In vitro antagonistic activity against kinin-induced rabbit jugular vein contraction.
In short: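 Rabbit jugular vein rings (B2 tissue), reference KCl 60 mM contraction then 45 min rest; antagonist, usually 10-7, 10^-6 and 10^-5 M, incubated 45 min before cumulative bradykinin; one curve per ring; pA2 by Tallarida's method with Schild slope constrained to unity, or pKB from EC50 ratio when activity appeared only at 10^-5 M.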

| Compound | Kd |
| --- | --- |
| N=C(N)NCCCC(NC(=O)C1CC2CCCCC2N1C(=O)C1Cc2ccccc2CN1C(=O)C(Cc1ccccc1)NC(=O)CCCN)C(=O)O (stereo not given) (H-[GABA]F[Tic][Oic]R-OH; configuration not given here) | 363 nM |
| N=C(N)NCCCC(NC(=O)C1CC2CCCCC2N1C(=O)C1Cc2ccccc2CN1C(=O)C(Cc1cccs1)NC(=O)CCCN)C(=O)O (stereo not given) (H-[GABA][2Thi][Tic][Oic]R-OH; configuration not given here) | 251 nM |
| N=C(N)NCCCCCC(=O)NC(Cc1cccs1)C(=O)N1Cc2ccccc2CC1C(=O)N1C(C(=O)NC(CCCNC(=N)N)C(=O)O)CC2CCCCC21 (stereo not given) (X2-[2Thi][Tic][Oic]R-OH; configuration not given here) | 3390 nM |
| N=C(N)NCCCC(NC(=O)C1CC2CCCCC2N1C(=O)C1Cc2ccccc2CN1C(=O)C(Cc1cccs1)NC(=O)CCCCCCCCCN)C(=O)O (stereo not given) ({NH(CH2)9CO}-[2Thi][Tic][Oic]R-OH; configuration not given here) | 468 nM |
| N=C(N)NCCCCC(=O)NC(Cc1cccs1)C(=O)N1Cc2ccccc2CC1C(=O)N1C(C(=O)NC(CCCNC(=N)N)C(=O)O)CC2CCCCC21 (stereo not given) ({Pentanoyl(5-guanidino)}-[2Thi][Tic][Oic]R-OH; configuration not given here) | 3020 nM |
